Source: ChEMBL document CHEMBL1136568 (Bioorg Med Chem Lett, 2003)

How the values were obtained:
[1] = molecular target: T1, Inosine-5'-monophosphate dehydrogenase 2 (Homo sapiens, UniProt P12268); experiment: Inhibition of human inosine monophosphate dehydrogenase IMPDH II
Method in brief: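 Human type II IMPDH expressed in and purified from E. coli, used at 40 nM. Buffer: 0.1 M Tris, 0.1 M KCl, 3 mM EDTA, pH 8.0, with 400 µM IMP and 2 mM DTT. Compounds were added from DMSO to a final 2.5% DMSO. NAD (400 µM final) started the reaction. After 2 h at 25°C, NADH was read at 340 nm. IC50 came from a four-parameter logistic fit.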

[2] = molecular target: T2, Inosine-5'-monophosphate dehydrogenase 1 (Homo sapiens, UniProt P20839); experiment: Inhibitory activity against inosine monophosphate dehydrogenase IMPDH type I
Target sequence in this assay (P20839 whole entry): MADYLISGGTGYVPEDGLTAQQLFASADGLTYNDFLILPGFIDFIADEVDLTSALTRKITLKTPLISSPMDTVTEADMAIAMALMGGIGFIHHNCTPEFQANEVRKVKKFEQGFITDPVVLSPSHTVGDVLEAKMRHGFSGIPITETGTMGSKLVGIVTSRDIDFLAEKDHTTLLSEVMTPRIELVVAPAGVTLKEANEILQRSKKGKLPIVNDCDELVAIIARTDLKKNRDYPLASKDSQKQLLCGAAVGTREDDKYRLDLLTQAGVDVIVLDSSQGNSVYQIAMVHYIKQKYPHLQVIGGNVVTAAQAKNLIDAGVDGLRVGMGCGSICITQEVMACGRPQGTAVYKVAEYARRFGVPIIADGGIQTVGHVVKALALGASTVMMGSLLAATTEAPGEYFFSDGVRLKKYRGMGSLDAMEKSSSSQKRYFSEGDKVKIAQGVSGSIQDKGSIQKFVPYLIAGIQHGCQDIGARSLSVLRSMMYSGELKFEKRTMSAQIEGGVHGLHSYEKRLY

[3] = molecular target: T2, Inosine-5'-monophosphate dehydrogenase 1; experiment: Ratio of IC50(Type I) to IC50(Type II)
Target sequence in this assay (P20839 2-514 limits assumed): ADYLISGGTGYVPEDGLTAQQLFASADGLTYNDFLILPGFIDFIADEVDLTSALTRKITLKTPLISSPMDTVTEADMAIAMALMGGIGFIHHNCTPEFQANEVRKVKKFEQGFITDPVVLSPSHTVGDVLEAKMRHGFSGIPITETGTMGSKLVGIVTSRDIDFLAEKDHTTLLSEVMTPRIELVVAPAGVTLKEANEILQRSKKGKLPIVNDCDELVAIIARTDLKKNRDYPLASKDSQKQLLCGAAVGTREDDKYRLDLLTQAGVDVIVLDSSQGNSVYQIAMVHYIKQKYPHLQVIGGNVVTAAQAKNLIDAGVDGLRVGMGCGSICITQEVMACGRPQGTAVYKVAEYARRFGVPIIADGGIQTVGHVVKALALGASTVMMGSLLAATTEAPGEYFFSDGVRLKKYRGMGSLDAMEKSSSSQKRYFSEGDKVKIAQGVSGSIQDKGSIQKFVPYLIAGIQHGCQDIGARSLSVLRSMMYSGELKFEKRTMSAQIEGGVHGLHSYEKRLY

CCRF-CEM = experiment: Inhibitory activity against CEM cell proliferation; assay type: functional, cell-based; details: Homo sapiens
[4] = molecular target: T1, Inosine-5'-monophosphate dehydrogenase 2; experiment: Inhibitory activity against IMPDH II with respect to IMP and NAD

Compound | IC50 [1] | further results
COc1cc2nccc(O)c2cc1-c1cnco1 | 300 nM | 
COc1cc2nc(C(C)(C)C)cc(O)c2cc1-c1cnco1 | > 10000 nM | 
COc1cc2nc(-c3ccccc3)cc(O)c2cc1-c1cnco1 | 8 nM | IC50 [2]: 99 nM; Ki [4]: 7 nM; Ratio [3]: 12; IC50 (CCRF-CEM): 690 nM
COc1cc2nc(-c3ccc(C)c(C)c3)cc(O)c2cc1-c1cnco1 | < 5 nM | IC50 [2]: 83 nM; Ratio [3]: > 17; IC50 (CCRF-CEM): 410 nM
COc1cc(NC(=O)Nc2cccc(C)c2)ccc1-c1cnco1 |  | IC50 [2]: 55 nM; Ratio [3]: 2.9; IC50 (CCRF-CEM): 320 nM
COc1ccc(-c2cc(O)c3cc(-c4cnco4)c(OC)cc3n2)cc1 | < 5 nM | IC50 [2]: 90 nM; Ratio [3]: > 18; IC50 (CCRF-CEM): 370 nM
COc1cc2nc(-c3ccc(C)c(Br)c3)cc(O)c2cc1-c1cnco1 | 19 nM | 
COc1cc2nc(Cc3ccccc3)cc(O)c2cc1-c1cnco1 | 180 nM | 
COc1cc2nc(C)cc(O)c2cc1-c1cnco1 | 110 nM | 
COc1cc2nc(-c3cc(C)ccc3C)cc(O)c2cc1-c1cnco1 | 29 nM | 
COc1cc2nc(-c3cccc(S(C)(=O)=O)c3)cc(O)c2cc1-c1cnco1 | 160 nM | 
COc1c(C)c2c(c(O)c1C/C=C(\C)CCC(=O)O)C(=O)OC2 [MYCOPHENOLIC ACID] |  | IC50 [2]: 55 nM
CNc1cc(O)c2cc(-c3cnco3)c(OC)cc2n1 | 220 nM | 
COc1cc2nc(-c3cccc(C(=O)O)c3)cc(O)c2cc1-c1cnco1 | 160 nM | 
COc1cc2nc(-c3ccccc3)c(C)c(O)c2cc1-c1cnco1 | 65 nM | 
COc1cc2nc(N(C)C)cc(O)c2cc1-c1cnco1 | 200 nM | 
COc1cc2nc(-c3ccc(C(=O)O)cc3)cc(O)c2cc1-c1cnco1 | > 1000 nM | 

Continued, in another order:

IC50 [1] | Compound | further results
43 nM | COc1cc2nc(-c3ccccn3)cc(O)c2cc1-c1cnco1 | 
5 nM | COc1cc2nc(-c3cccc(C)c3)cc(O)c2cc1-c1cnco1 | IC50 [2]: 150 nM; Ratio [3]: 30; IC50 (CCRF-CEM): 1100 nM
5 nM | COc1cc2nc(-c3ccc(Br)cc3)cc(O)c2cc1-c1cnco1 | 
32 nM | COc1cc2nc(-c3ccoc3)cc(O)c2cc1-c1cnco1 | 
43 nM | COc1cc2nc(-c3ccc(O)cc3)cc(O)c2cc1-c1cnco1 | 
22 nM | COc1cc2nc(-c3cccc(Br)c3)cc(O)c2cc1-c1cnco1 | 
65 nM | COc1cc2nc(-c3ccccc3C)cc(O)c2cc1-c1cnco1 | 
46 nM | COc1cc2nc(-c3ccncc3)cc(O)c2cc1-c1cnco1 | 
< 5 nM | COc1cc2nc(-c3ccc(C)cc3)cc(O)c2cc1-c1cnco1 | IC50 [2]: 46 nM; Ratio [3]: > 9; IC50 (CCRF-CEM): 560 nM
70 nM | COc1cc2nc(-c3cccnc3)cc(O)c2cc1-c1cnco1 | 
63 nM | COc1cc2nc(-c3cccs3)cc(O)c2cc1-c1cnco1 | 
34 nM | COc1cc2nc(-c3cscn3)cc(O)c2cc1-c1cnco1 | 
9 nM | COc1cc2nc(-c3ccsc3)cc(O)c2cc1-c1cnco1 | IC50 [2]: 55 nM; Ratio [3]: 6; IC50 (CCRF-CEM): 340 nM
18 nM | COc1cc2nc(-c3cccc(O)c3)cc(O)c2cc1-c1cnco1 | 
